Test results reported in PMC2797757 (Journal of medicinal chemistry, 2009).
Entries after “also recorded” stand apart in the source; their conditions may differ.

Tests used:
[1] = system: tubulin; assay: [3H]Colchicine binding assay; set-up: species or system bovine; conditions: Tubulin 1 μM; [3H]colchicine and inhibitor both 5 μM
[2] = system: MCF-7 human breast carcinoma cells; assay: Growth of MCF-7 cells; format: cell-based; conditions: MCF7, 48 h, read-out: MCF-7 IC50 ± SD
[3] = system: HAOSMC: human aortic smooth muscle cells; assay: Growth inhibition of nontransformed cells, HAOSMC; format: cell-based; conditions: read-out: HAOSMC IC50 ± SD
[4] = system: A10, rat embryonic aortic smooth muscle cells; assay: Growth inhibition of nontransformed cells, A10; format: cell-based; conditions: read-out: A10 IC50 ± SD
[5] = system: HeLa cervical cancer cells; assay: Cell viability/proliferation assay, HeLa; format: cell-based, human; conditions: 24 h, control cells = 100%
Summary of the method: (§1)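 Cells grown at 37 °C, 5% CO2, in D-MEM with 10% fetal calf serum, 4 mM glutamine and 2 mM pyruvate; HCT116/chr3 also got 500 μg/mL G418. Seeded at 1 × 10^3 cells/well and treated 24 h later for 24 h from a 10 mM DMSO stock. Vehicle control was 1% DMSO. Tetrazolium reagent added for 4 h at 37 °C, then absorbance read at 492 nm. Quadruplicate, three repeats; results are % of control, mean ± SD.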

[6] = system: M14 cells; assay: Time-lapse microscopy, M14 cell morphology and growth; format: cell-based, human; conditions: 48 h treatment
[7] = system: PtK2: potorous tridactylis kidney epithelial cells; assay: Growth inhibition of nontransformed cells, PtK2; format: cell-based, Potorus tridactylis; conditions: read-out: PtK2 IC50 ± SD
[8] = system: HEK cells; assay: Time-lapse microscopy, HEK cell morphology and growth; format: cell-based, human; conditions: 48 h treatment
[9] = system: HUVEC: human umbilical vein endothelial cells; assay: Growth inhibition of nontransformed cells, HUVEC; format: cell-based; conditions: read-out: HUVEC IC50 ± SD
[10] = system: M14, human melanoma cells; assay: Growth inhibition, MTT, M14; format: cell-based; conditions: read-out: M14 IC50 ± SD; MTT method; incubation 48 h
[11] = system: HCT116/chr3 human colon cancer cells; assay: Cell viability/proliferation assay, HCT116/chr3; format: cell-based; conditions: 24 h, control cells = 100%
Summary of the method: as §1

[12] = system: HEK, human embryonic kidney 293 cells; assay: Growth inhibition, MTT, HEK; format: cell-based; conditions: read-out: HEK IC50 ± SD; MTT method; incubation 48 h
[13] = system: U937, human leukemic monocyte lymphoma cells; assay: Growth inhibition, MTT, U937; format: cell-based; conditions: read-out: U937 IC50 ± SD; MTT method; incubation 48 h
[14] = system: Saccharomyces cerevisiae BY4741 wild type strain; assay: Yeast toxicity protocol; format: cell-based; conditions: 20 μM, growth recorded after 3 days at 28 °C; for effect on viability/growth of BY4741 strain cells: 18 h incubation; for serial dilution to which cell growth was limited: 10-fold serial cell dilution
Summary of the method: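 S. cerevisiae BY4741 (MATa his3Δ1 leu2Δ0 met15Δ0 ura3Δ0) grown at 28 °C in SD minimal medium with 2% glucose. Exponential cells (5 × 10^6/mL) exposed to 20 μM for 18 h at 28 °C, then centrifuged, washed twice with water and resuspended in SD. Serial 10-fold dilutions incubated overnight at 28 °C, spotted on YPD plates, and growth scored after 3 days at 28 °C.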

Compound: Ethyl 5-Bromo-3-(3,4,5-trimethoxybenzoyl)-1H-indole-2-carboxylate [Compound 31]
- inhibition colchicine binding (% ± SD) [1]: 58±2%

Compound: COC(=O)c1[nH]c2ccccc2c1Sc1cc(OC)c(OC)c(OC)c1 [Compound 6]
- IC50 [2]: 25 ± 1 nM

Compound: Methyl 5-Methoxy-3-(3,4,5-trimethoxybenzyl)-1H-indole-2-carboxylate [Compound 41]
- inhibition colchicine binding (% ± SD) [1]: 59±1%
- IC50 [3]: 70 ± 10 nM
- IC50 [4]: 130 ± 100 nM
- % of cell proliferation, HeLa ([5]; 0.5 μM): 52±0.7%
- % of cell proliferation, HeLa ([5]; 1 μM): 51±0.2%
- effect on M14 cell morphology [6]: significant morphologic changes
- IC50 [7]: 190 ± 200 nM
- effect on HEK cell morphology [8]: significant morphologic changes
- IC50 [9]: 170 ± 50 nM
- IC50 [10]: 137 ± 5 nM
- % of cell proliferation, HCT116/chr3 ([11]; 0.5 μM): 69±6.7%
- % of cell proliferation, HCT116/chr3 ([11]; 1 μM): 69±0.3%
- IC50 [12]: 181 ± 3 nM
- IC50 [13]: 189 ± 5 nM

Compound: (5-Bromo-1H-indol-3-yl)(3,4,5-trimethoxyphenyl)methanone [Compound 25]
- inhibition colchicine binding (% ± SD) [1]: 45±5%

Compound: methyl 5-methoxy-3-(3,4,5-trimethoxyphenylthio)-1H-indole-2-carboxylate [Compound 36]
- effect on viability/growth of BY4741 strain cells [14]: significant inhibitory effects

Compound: COc1cc(Sc2c[nH]c3ccc(Cl)cc23)cc(OC)c1OC [Compound 12]
- IC50 [2]: 77 ± 7 nM

Compound: Ethyl 5-Methoxy-3-(3,4,5-trimethoxybenzoyl)-1H-indole-2-carboxylate [Compound 43]
- inhibition colchicine binding (% ± SD) [1]: 49±4%

Compound: Ethyl 5-Bromo-3-(3,4,5-trimethoxyphenylthio)-1H-indole-2-carboxylate [Compound 30]
- inhibition colchicine binding (% ± SD) [1]: 62±7%

Compound: Methyl 5-Bromo-3-(3,4,5-trimethoxybenzyl)-1H-indole-2-carboxylate [Compound 29]
- inhibition colchicine binding (% ± SD) [1]: 59±7%
- IC50 [3]: 35 ± 7 nM
- IC50 [4]: 230 ± 100 nM
- % of cell proliferation, HeLa ([5]; 0.5 μM): 52±0.4%
- % of cell proliferation, HeLa ([5]; 1 μM): 45±1.6%
- IC50 [7]: 270 ± 100 nM
- IC50 [9]: 140 ± 20 nM
- IC50 [10]: 120 ± 10 nM
- % of cell proliferation, HCT116/chr3 ([11]; 0.5 μM): 51±4.6%
- % of cell proliferation, HCT116/chr3 ([11]; 1 μM): 51±1.6%
- effect on viability/growth of BY4741 strain cells [14]: significant BY4741 inhibition
- serial dilution to which cell growth was limited [14]: third dilution
- IC50 [12]: 160 ± 5 nM
- IC50 [13]: 159 ± 10 nM

Compound: Methyl 5-Bromo-3-(3,4,5-trimethoxybenzoyl)-1H-indole-2-carboxylate [Compound 28]
- inhibition colchicine binding (% ± SD) [1]: 67±4%
- IC50 [3]: 55 ± 40 nM
- IC50 [4]: 280 ± 40 nM
- % of cell proliferation, HeLa ([5]; 0.5 μM): 41±1.1%
- % of cell proliferation, HeLa ([5]; 1 μM): 47±0.4%
- IC50 [7]: 110 ± 60 nM
- IC50 [9]: 150 nM
- % of cell proliferation, HCT116/chr3 ([11]; 0.5 μM): 59±0.2%
- % of cell proliferation, HCT116/chr3 ([11]; 1 μM): 66±3.5%
- IC50 [12]: 131 ± 3 nM
- IC50 [13]: 191 ± 7 nM

Compound: (5-Methoxy-1H-indol-3-yl)-(3,4,5-trimethoxyphenyl)methanone [Compound 34]
- inhibition colchicine binding (% ± SD) [1]: 32±7%

Compound: COc1cc(Cn2cccc2C(=O)O)cc(OC)c1OC [Compound 54, 1-(3,4,5-Trimethoxybenzyl)-1H-pyrrole-2-carboxylic acid]
- effect on viability/growth of BY4741 strain cells [14]: effectively inhibited growth; also recorded: strongly reduced the viability
- serial dilution to which cell growth was limited [14]: first dilution

Compound: Ethyl 5-Bromo-3-(3,4,5-trimethoxybenzyl)-1H-indole-2-carboxylate [Compound 32]
- inhibition colchicine binding (% ± SD) [1]: 53±4%

Compound: Methyl 5-Bromo-3-(3,4,5-trimethoxyphenylthio)-1H-indole-2-carboxylate [Compound 27]
- inhibition colchicine binding (% ± SD) [1]: 75±3%
- IC50 [3]: 100 ± 30 nM
- IC50 [4]: 230 ± 100 nM
- % of cell proliferation, HeLa ([5]; 0.5 μM): 53±0.1%
- % of cell proliferation, HeLa ([5]; 1 μM): 60±0.1%
- IC50 [7]: 280 ± 30 nM
- IC50 [9]: 140 ± 20 nM
- IC50 [10]: 155 ± 9 nM
- % of cell proliferation, HCT116/chr3 ([11]; 0.5 μM): 57±0.9%
- % of cell proliferation, HCT116/chr3 ([11]; 1 μM): 62±1.9%
- IC50 [12]: 189 ± 5 nM
- IC50 [13]: 177 ± 10 nM

Compound: CCOC(=O)c1[nH]c2ccc(Cl)cc2c1Sc1cc(OC)c(OC)c(OC)c1 [Compound 18]
- IC50 [2]: 110 ± 2 nM

Compound: Methyl 5-Methoxy-3-(3,4,5-trimethoxybenzoyl)-1H-indole-2-carboxylate [Compound 39]
- inhibition colchicine binding (% ± SD) [1]: 78±6%
- IC50 [3]: 35 ± 7 nM
- IC50 [4]: 95 ± 80 nM
- % of cell proliferation, HeLa ([5]; 0.5 μM): 55±0.7%
- % of cell proliferation, HeLa ([5]; 1 μM): 54±0.3%
- effect on M14 cell morphology [6]: significant morphologic changes
- IC50 [7]: 190 ± 20 nM
- effect on HEK cell morphology [8]: significant morphologic changes
- IC50 [9]: 110 ± 60 nM
- IC50 [10]: 100 ± 5 nM
- % of cell proliferation, HCT116/chr3 ([11]; 0.5 μM): 57±3.4%
- % of cell proliferation, HCT116/chr3 ([11]; 1 μM): 55±1.2%
- effect on viability/growth of BY4741 strain cells [14]: significant inhibitory effects
- IC50 [12]: 140 ± 1 nM
- IC50 [13]: 155 ± 10 nM

Compound: COc1cc(Sc2c[nH]c3ccccc23)cc(OC)c1OC [Compound 3]
- IC50 [2]: 34 ± 9 nM

Compound: Ethyl 5-Methoxy-3-(3,4,5-trimethoxybenzyl)-1H-indole-2-carboxylate [Compound 45]
- inhibition colchicine binding (% ± SD) [1]: 42±4%
